Experimental data gathered from unrelated publications.
Compare with care: the assays were run in different laboratories.
Target: Serine/threonine-protein kinase PLK1 (PLK1, Homo sapiens, UniProt P53350)

For `CS(=O)(=O)NCC[C@H](NC(=O)c1cncc2c1cnn2-c1ccc(F)cc1)c1ccnc(S(C)(=O)=O)c1`, the remaining binding was 100% (cell-free assay; competition with immobilised ligand; 1 µM).
The remaining binding of `CC(C)(C)c1ccc(-c2nc(CBr)nn2-c2cccc(O)c2)cc1` is reported as 84% (cell-free assay; competition with immobilised ligand; 10 µM).
With `O=C(c1ccc(Nc2ncc(Cl)c(-c3cc4ccccc4s3)n2)cc1)N1CCC(N2CCCC2)CC1` the remaining binding was 57% (binding; competition with immobilised ligand; 1 µM).
The remaining binding of `Cc1c(C(=O)O)cc(-c2ccc(C3CCNCC3)cc2)c2ccc(-c3ccc(C(F)(F)F)cc3)cc12` is reported as 94% (binding; competition with immobilised ligand; 1 µM).
`c1cnn2ncc(-c3ccnc(N4CCC45COC5)n3)c2c1` gave a remaining binding of 72% (binding; 1 µM).
`COc1ncc2cc3ccccc3nc2c1C#N` gave a remaining binding of 73% (cell-free assay; competition with immobilised ligand; 5 µM).
The remaining binding of `C=CC(=O)N1CCC(C(=O)NCC(=O)N2CCN(c3nc(-c4cnc(N)nc4C(F)F)nc(N4CCOCC4)n3)CC2)CC1` is reported as 99% (binding; competition with immobilised ligand; 1 µM).
The remaining binding of `CNC(=O)c1ccccc1Nc1cc(Nc2ccc(N3CCOCC3)cc2OC)ncc1C(F)(F)F` is reported as under 10% (binding; competition with immobilised ligand; 1 µM).
The remaining binding of `O=C(NCCCN1CCOCC1)c1ccc(Nc2ncc(Cl)c(-c3ccc(Cl)s3)n2)cc1` is reported as 22% (binding; competition with immobilised ligand; 1 µM).
`C[C@H]1CCN(c2nccc(-c3cnn4ncccc34)n2)C1` gave a remaining binding of 100% (binding; 1 µM).
The remaining binding of `NS(=O)(=O)c1cc(NC(=O)Cc2ccccc2)ccc1Oc1cccc(Cl)c1` is reported as 73% (cell-free assay; competition with immobilised ligand; 1 µM).
`O=C(NCC1CCOCC1)c1n[nH]cc1NC(=O)c1c(F)cccc1F` has a remaining binding of 90% (binding; competition with immobilised ligand; 1 µM).
With `CN(c1nccc(-c2cnn3ncccc23)n1)C1CC1` the remaining binding was 100% (binding; 1 µM).
With `N#Cc1ccc(Nc2ccc3[nH]c(=O)[nH]c3c2)c(Cl)c1` the remaining binding was 100% (cell-free assay; competition with immobilised ligand; 1 µM).
`Cc1cnn2ncc(-c3ccnc(N(C)C)n3)c2c1` has a remaining binding of 84% (binding; 1 µM).
`COc1cnc(Nc2cccc(S(N)(=O)=O)c2)nc1N1CCN(c2ccccc2)C(=O)C1` has a remaining binding of 80% (binding; competition with immobilised ligand; 1 µM).
For `COc1ccnn2ncc(-c3ccnc(N(C)C)n3)c12`, the remaining binding was 94% (binding; 1 µM).
For `Nc1cnc(N2CCc3cc(S(=O)(=O)Nc4c(F)cc(Cl)cc4F)cc(N4CCCC4=O)c32)nc1`, the remaining binding was 100% (cell-free assay; competition with immobilised ligand; 1 µM).
`CNC(=O)[C@@H]1CC[C@@H](n2c(-c3ccc4cnccc4c3)nc3ccc(C(=O)NCc4cccc(C(N)=O)c4)cc32)C1` gave a remaining binding of 100% (binding; competition with immobilised ligand; 1 µM).
With `C[C@@H]1CN(c2ccc3ncc(-c4ccc5[nH]nc(C6CC6)c5c4)n3n2)C[C@H](C)O1` the remaining binding was 97% (binding; competition with immobilised ligand; 50 nM).
With `CO[C@@H](C)c1c(Nc2ccc([C@@H](N(C)C(=O)C3CCS(=O)(=O)CC3)C(F)(F)F)cc2)cnc2cc(Cl)nn12` the remaining binding was 87% (cell-free assay; competition with immobilised ligand; 1 µM).
`N#Cc1ccccc1CSc1nnc2c(n1)[nH]c1ccccc12` has a remaining binding of 94% (binding; competition with immobilised ligand; 10 µM).
For `Cc1cnc(Nc2ccc(C(=O)N3CCC(N4CCCC4)CC3)cc2)nc1-c1cc2ccccc2s1`, the remaining binding was 37% (binding; competition with immobilised ligand; 1 µM).
The remaining binding of `C[C@H](c1cccc(C#N)c1)n1cc(Cl)cc(C(N)=O)c1=N` is reported as 89% (cell-free assay; competition with immobilised ligand; 1 µM).
With `F[C@@H]1CCN(c2nccc(-c3cnn4ncccc34)n2)C1` the remaining binding was 100% (binding; 1 µM).
